This is an account of results in the EternaBench riboswitch data.

The subject of the data set is MS2 coat protein. As to the kind of experiment: apparent Kd, MS2 coat protein; higher = weaker binding; RNA-MaP array; FMN 200 µM where present. In outline: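 Designs on Illumina sequencing-chip clusters, transcribed by stalled E. coli RNA polymerase, were exposed to SNAP-549-labelled MS2 coat protein in doubling steps from 0.7 or 1.5 nM up to 3 µM, without and then with constant ligand. The buffer held 100 mM Tris-HCl pH 7.5, 80 mM KCl, 4 mM MgCl2, BSA, DTT, yeast tRNA and Tween-20. Apparent Kd values are medians of filtered per-cluster binding-curve fits to green signal normalised to red-channel RNA signal and control-cluster median Fmax.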

Setting [1] is: designed as: ON switch for flavin mononucleotide, no ligand.
The mark [2] stands for this setting: ligand present: flavin mononucleotide, designed as: ON switch for flavin mononucleotide.
The mark [3] stands for this setting: designed as: OFF switch for flavin mononucleotide, no ligand.
Setting [4] is: ligand present: flavin mononucleotide, designed as: OFF switch for flavin mononucleotide.

As to “GGUGCAUAUGAGAAGGCGAUCAUGAAACAUGAUCGAGGAUAUCAUGUAAACAUGAGGAUCACCCAUGUAUGGGAAAAGUGCACC”, the “apparent Kd” value came to 64.8 nM under setting [1] and 8.54 nM under setting [2].

Take “AGCUACGUUUCGUAGCAGUGUCAUCGAGAAGGCCCUGACAUGAGGAUCACCCAUGUUGUUACAUGGGAGGAUAUCGAUGAUACU”: the “apparent Kd” value amounted to 13.4 nM under setting [1] and 5.59 nM under setting [2].

As to “AAAAUAAGAACAGGAUAUGUGGGUUCGAAAAGCAAAGCUUUCCACAUGAGGAUCACCCAUGUGCCACAGAAGGGUUCGGGUGAU”, the “apparent Kd” value reads like this: under setting [1], 69.1 nM; under setting [2], 27.4 nM.

With “GGACGUCACAUUAACAUGAGGAUCACCCAUGUCAAAAGACAUGAGGAUAUGGAUCCUAAUUGGAUCCAGAAGGCAUGGACGUCC”, the “apparent Kd” value is 664 nM under setting [1] and 33.4 nM under setting [2].

“UGAUCGGAGACAGGAUAUGUGACUGCAUAGUGCACAGAAGGGUCUACAUGAGGAUCACCCAUGUCACCGAACAUCAAACAACAA”: the “apparent Kd” value is, setting by setting: under setting [1], 433 nM; under setting [2], 41.9 nM.

As for “AAAAGACAUGAGGAUCACCCAUGUGAAAACGUAGGAGGAUAUGUAUGGAAACCAUACUGUACAGAAGGCCUUUGUC”, the “apparent Kd” value turned out to be 28.1 nM under setting [1] and 29.7 nM under setting [2].

For “UCAGAGGCUGACAUGAGGAUCACCCAUGUUAGAUUGUUAUGUCAGGAUAUUAUCUGGCAACCAGAUGAGAAGGGACCCUCUGUG”, the “apparent Kd” value runs as follows: under setting [1], 22 nM; under setting [2], 7.67 nM.

For “CUGCCACAUGAGGAUCACCCAUGUGAGGAUAUGGCCUGUUUGGCGUGUGCUGGCUCUGUCAGAAGGCGCGUGGG”, the “apparent Kd” value is 24.1 nM under setting [3] and 33.9 nM under setting [4].

“GCUCGUAGACAGAAGGCGACAUGAGGAUCACCCAUGUUGGCUCGGGUAUGACCAAUCCGCAUGAUCGAGGAUAUGUCCGCGGGC”: the “apparent Kd” value was found to be 287 nM under setting [3] and 16.4 nM under setting [4].

“GAGAAGUCAGGAUAUGCAUGGCGGGACUUGCGUCGUGGCGUGCAGAAGGGACAUGAGGAUCACCCAUGUGGAGG”: the “apparent Kd” value under setting [3] was determined as 169 nM and the “apparent Kd” value under setting [4] is 243 nM.

On to “GUAGCAUGCCAAGGAUAUUCAUAUAGUAGGCAAACAUGAGGAUCACCCAUGUAAUGAUCGCAGUGGGAGAAGGUGGGAUGCUAC”, for which the “apparent Kd” value runs as follows: under setting [1], 31.8 nM; under setting [2], 21.1 nM.

Turning to “CAUGUGUAAGGAUAUGACAAUGGUAUCUUCGGAUACCAUUGUCAGAAGGUACAUGAGGAUCACCCAUGUGGAUC”, the “apparent Kd” value under setting [3] came out at 441 nM and the “apparent Kd” value under setting [4] was found to be 103 nM.

On to “UGGUACAUGGGAGGAUAUCAUGUAGAGACAUGAGGAUCACCCAUGUCGAUGGAGACAUCGGAGAUUGAGAAGGCCCAUGUACCU”, for which the “apparent Kd” value is, setting by setting: under setting [1], 152 nM; under setting [2], 23.1 nM.

Turning to “UGGUACCAGGGAGGAUAUGGGAAGAUACAUGAGGAUCACCCAUGUUUAAGAAUGCCGAGAGGCAACUAGAAGGCCCUAGUACCU”, the “apparent Kd” value was determined as 338 nM under setting [1] and 19 nM under setting [2].

Regarding “GCGACGAUCGAGAAGGCCACUACAUGAGGAUCACCCAUGUCGUGGUGUAUUGGAGGAUAUCGAUCAGCGUCUUAUGAGGACAUG”, the “apparent Kd” value under setting [3] was 5.13 nM and the “apparent Kd” value under setting [4] is 7.68 nM.

As for “GACUGAUUGUAGAAGGUACUUGAAUAUAUAUUUUAUCUCAUGUGACAUGAGGAUCACCCAUGUAGUAAGGAUAUACAUAUCACA”, the “apparent Kd” value by setting is: under setting [1], 52.9 nM; under setting [2], 42.2 nM.

As to “GCGUCAGAAUUAAUUGUGACAUACAGAAGGCAAUAGUUAAUUUCAGACAUGAGGAUCACCCAUGUUGAGGAUAUGUAGAGAAUC”, the “apparent Kd” value amounted to 11.8 nM under setting [3] and 10.5 nM under setting [4].

For “UUACGUCACAUUUACAUGAGGAUCACCCAUGUCGAAAGACAUGAGGAUAUGCUACCUAAUUGGUAGCAGAAGGCAUGGACGUCG”, the “apparent Kd” value under setting [1] stood at 834 nM and the “apparent Kd” value under setting [2] turned out to be 81.1 nM.

As for “GUCAGAUCGUGAGGAUAUACAACACUGCUUCGGCAGUGUAUUAAGAUCACAUGAGGAUCACCCAUGUAGAAGGCACGAGCUGAU”, the “apparent Kd” value came out at 13.3 nM under setting [3] and 236 nM under setting [4].

“AUAUUACGAGGAUAUCGUUUUUUUCACAUGAGGAUCACCCAUGUUAUCCAUGUUUCGUUUCGAGAAGGCGUAAGUU”: the “apparent Kd” value came out at 50.6 nM under setting [3] and 36.1 nM under setting [4].

For orientation: apparent Kd means the concentration giving half-maximal binding under the conditions of the assay.
